Test results published in ChEMBL document CHEMBL4257553, “Novel organophosphorus aminopyrimidines as unique structural DNA-targeting membrane active inhibitors towards drug-resistant methicillin-resistant Staphylococcus aureus” (Medchemcomm, 2018).
Converted amounts (≈) assume the structure as drawn. The source made the active and inactive calls. The rule behind the calls is not given here.

How the values were obtained:
[1] = tested on: Staphylococcus aureus; assay: Antibacterial activity against Staphylococcus aureus ATCC 25923 after 24 hrs by microbroth dilution method; assay type: functional; conditions: ATCC 25923, 24 h
Method in brief: (§1)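 Tested by CLSI-standard broth microdilution against a panel of eleven bacterial strains, Gram-positive and Gram-negative, including MRSA.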

[2] = tested on: Staphylococcus aureus; assay: Antibacterial activity against Staphylococcus aureus after 24 hrs by microbroth dilution method; assay type: functional; method in brief: as §1
[3] = tested on: Staphylococcus aureus; assay: Antibacterial activity against Staphylococcus aureus ATCC 29213 after 24 hrs by microbroth dilution method; assay type: functional; conditions: ATCC 29213, 24 h; method in brief: as §1
[4] = tested on: Enterococcus faecalis; assay: Antibacterial activity against Enterococcus faecalis after 24 hrs by microbroth dilution method; assay type: functional; method in brief: as §1
[5] = tested on: Acinetobacter baumannii; assay: Antibacterial activity against Acinetobacter baumannii after 24 hrs by microbroth dilution method; assay type: functional; method in brief: as §1
[6] = tested on: Escherichia coli; assay: Antibacterial activity against Escherichia coli after 24 hrs by microbroth dilution method; assay type: functional; method in brief: as §1
[7] = tested on: Pseudomonas aeruginosa; assay: Antibacterial activity against Pseudomonas aeruginosa ATCC 27853 after 24 hrs by microbroth dilution method; assay type: functional; conditions: ATCC 27853, 24 h; method in brief: as §1
[8] = tested on: Klebsiella pneumoniae; assay: Antibacterial activity against Klebsiella pneumoniae after 24 hrs by microbroth dilution method; assay type: functional; method in brief: as §1
[9] = tested on: Pseudomonas aeruginosa; assay: Antibacterial activity against Pseudomonas aeruginosa after 24 hrs by microbroth dilution method; assay type: functional; method in brief: as §1
[10] = tested on: Staphylococcus aureus; assay: Antibacterial activity against methicillin resistant Staphylococcus aureus after 24 hrs by microbroth dilution method; assay type: functional; method in brief: as §1
[11] = tested on: Escherichia coli; assay: Antibacterial activity against Escherichia coli ATCC 25922 after 24 hrs by microbroth dilution method; assay type: functional; conditions: ATCC 25922, 24 h; method in brief: as §1
[12] = tested on: Aspergillus fumigatus; assay: Antifungal activity against Aspergillus fumigatus after 24 hrs by microbroth dilution method; assay type: functional
[13] = tested on: Aspergillus fumigatus; assay: Potency index, ratio of fluconazole MIC to compound MIC for antifungal activity against Aspergillus fumigatus; assay type: functional
[14] = tested on: Candida albicans; assay: Antifungal activity against Candida albicans ATCC 90023 after 24 hrs by microbroth dilution method; assay type: functional; conditions: ATCC 90023, 24 h
[15] = tested on: Cell membrane; assay: Binding affinity to methicillin resistant Staphylococcus aureus cell membrane assessed as induction of membrane permeabilization at 12 times MIC measured for 10 to 70 mins by propidium iodide dye based fluorescence assay
Method in brief: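 MRSA cultured 12 h at 37 °C, centrifuged, washed and resuspended in 5 mM glucose/5 mM HEPES (1:1). Compound (12 × MIC) added to cuvette with cells and propidium iodide. PI uptake followed as fluorescence increase (ex 535 nm, em 617 nm).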

[16] = Cytotoxicity against mouse L929 cells assessed as cell viability up to 128 ug/ml after 48 hrs by MTT assay relative to control; assay type: cell-based; conditions: read-out: Activity
Method in brief: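 Mouse fibroblast L929 cells grown in DMEM with 10% serum and 1% penicillin/streptomycin at 37 °C, 5% CO2, seeded and cultured 24 h. Compound diluted in medium and tested in triplicate at 0, 4, 8, 16, 32, 64, 128, 256 and 512 μg/mL for 48 h. MTT in PBS added for 3–4 h, formazan dissolved in DMSO, absorbance read at 570 nm (also stated 490 nm).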

[17] = tested on: DNA; assay: Binding affinity to methicillin resistant Staphylococcus aureus DNA by absorption spectra analysis; assay type: nucleic-acid assay
[18] = tested on: Staphylococcus aureus; assay: Bactericidal activity against methicillin resistant Staphylococcus aureus assessed as reduction in bacterial load at 6 times MIC up to 1 hr by time kill assay; assay type: functional
Method in brief: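 MRSA grown 6 h at 37 °C and diluted to about 1.8 × 10^5 CFU/mL. Compound added at MIC and 6 × MIC, then incubated at 37 °C. Samples taken at 0, 30, 60, 90, 120, 240, 360 and 420 min, diluted 10-fold serially in 0.9% saline, plated on agar and counted after 24 h at 37 °C.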

[19] = tested on: DNA; assay: Inhibition of neutral red dye binding to methicillin resistant Staphylococcus aureus DNA up to 3.5 x 10^-5mol/L by UV-Visible absorption spectra analysis; assay type: nucleic-acid assay
Method in brief: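 MRSA genomic DNA with A260/A280 > 1.8 in Tris-HCl buffer pH 7.4, combined with aqueous neutral red dye stock. Competitive displacement followed by UV-vis absorption spectroscopy.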

[20] = tested on: DNA; assay: Binding affinity to methicillin resistant Staphylococcus aureus DNA assessed as hypochromic effect up to 3.5 x 10^-5mol/L by absorption spectra analysis; assay type: nucleic-acid assay
[21] = tested on: Staphylococcus aureus; assay: Antibacterial activity against methicillin resistant Staphylococcus aureus after 16 serial passages measured after 12 hrs by microbroth dilution method; assay type: functional, organism-based
Method in brief: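 MRSA standard strain passaged serially with compound. Each passage starts from the bacteria grown at sub-MIC (0.5 × MIC), and the MIC is redetermined by the broth microdilution method at every passage.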

Row | Compound | MIC [1] [µg/mL] | MIC [2] [µg/mL] | MIC [3] [µg/mL] | MIC [4] [µg/mL] | MIC [5] [µg/mL] | MIC [6] [µg/mL] | MIC [7] [µg/mL] | MIC [8] [µg/mL] | MIC [9] [µg/mL] | MIC [10] [µg/mL] | MIC [11] [µg/mL] | MIC [12] [µg/mL] | Ratio [13] | further results
1 | CCn1cc(C(=O)O)c(=O)c2cc(F)c(N3CCNCC3)cc21 [NORFLOXACIN] | 1 (≈ 3.13 µM) | 0.5 (≈ 1.57 µM) | 2 (≈ 6.26 µM) | 4 (≈ 12.5 µM) | 8 (≈ 25.1 µM) | 16 (≈ 50.1 µM) | 0.5 (≈ 1.57 µM) | 4 (≈ 12.5 µM) | 2 (≈ 6.26 µM) | 8 (≈ 25.1 µM) | 8 (≈ 25.1 µM) | – | – | –
2 | CCOP(=O)(OCC)C(Nc1ncccn1)c1c[nH]c2ccccc12 (stereo unspecified) | 256 (≈ 710 µM) | 256 (≈ 710 µM) | 128 (≈ 355 µM) | 256 (≈ 710 µM) | 128 (≈ 355 µM) | 256 (≈ 710 µM) | 256 (≈ 710 µM) | 64 (≈ 178 µM) | 256 (≈ 710 µM) | 4 (≈ 11.1 µM) | 256 (≈ 710 µM) | > 16 | 16 | –
3 | C#CCn1c(CCCC)nc(Cl)c1C(Nc1ncccn1)P(=O)(OCC)OCC (stereo unspecified) | 32 (≈ 72.7 µM) | 64 (≈ 145 µM) | 256 (≈ 582 µM) | 256 (≈ 582 µM) | 128 (≈ 291 µM) | 256 (≈ 582 µM) | 256 (≈ 582 µM) | 256 (≈ 582 µM) | 256 (≈ 582 µM) | 128 (≈ 291 µM) | 128 (≈ 291 µM) | > 16 | 16 | –
4 | O=[N+]([O-])c1ccc(C(Nc2ncccn2)P(=O)(O)O)cc1 (stereo unspecified) | 128 (≈ 413 µM) | 128 (≈ 413 µM) | 128 (≈ 413 µM) | 128 (≈ 413 µM) | 256 (≈ 825 µM) | 128 (≈ 413 µM) | 256 (≈ 825 µM) | 256 (≈ 825 µM) | 128 (≈ 413 µM) | 128 (≈ 413 µM) | 128 (≈ 413 µM) | > 16 | 16 | –
5 | CCOP(=O)(OCC)C(Nc1ncccn1)c1ccc(Cl)cc1Cl (stereo unspecified) | 8 (≈ 20.5 µM) | 64 (≈ 164 µM) | 64 (≈ 164 µM) | 32 (≈ 82 µM) | 64 (≈ 164 µM) | 256 (≈ 656 µM) | 8 (≈ 20.5 µM) | 64 (≈ 164 µM) | 64 (≈ 164 µM) | 8 (≈ 20.5 µM) | 16 (≈ 41 µM) | > 16 | 16 | MIC [14]: 8 µg/mL (≈ 20.5 µM)
6 | CCOP(=O)(OCC)C(Nc1ncccn1)c1ccc2oc(=O)ccc2c1 (stereo unspecified) | 64 (≈ 164 µM) | 128 (≈ 329 µM) | 128 (≈ 329 µM) | 512 (≈ 1320 µM) | 64 (≈ 164 µM) | 512 (≈ 1320 µM) | 512 (≈ 1320 µM) | 512 (≈ 1320 µM) | 64 (≈ 164 µM) | 256 (≈ 658 µM) | 256 (≈ 658 µM) | > 16 | 16 | –
7 | CCOP(=O)(OCC)C(Nc1ncccn1)c1cn(CC)c2ccccc12 (stereo unspecified) | 64 (≈ 165 µM) | 64 (≈ 165 µM) | 256 (≈ 659 µM) | 128 (≈ 330 µM) | 64 (≈ 165 µM) | 256 (≈ 659 µM) | 128 (≈ 330 µM) | 64 (≈ 165 µM) | 256 (≈ 659 µM) | 4 (≈ 10.3 µM) | 256 (≈ 659 µM) | > 16 | 16 | –
8 | CCCCCn1c(CCCC)nc(Cl)c1C(Nc1ncccn1)P(=O)(OCC)OCC (stereo unspecified) | 32 (≈ 67.8 µM) | 64 (≈ 136 µM) | 64 (≈ 136 µM) | 8 (≈ 17 µM) | 32 (≈ 67.8 µM) | 128 (≈ 271 µM) | 64 (≈ 136 µM) | 8 (≈ 17 µM) | 64 (≈ 136 µM) | 4 (≈ 8.48 µM) | 16 (≈ 33.9 µM) | > 16 | 16 | Activity [15]: Active; viability at 48 h [16]: ≤ 80%; K [17]: 6.84 ×10³ L/mol; Activity [18]: >3 deltalog10CFU/ml; inhibition [19]: Active; Activity [20]: Active; Activity [21]: Active
9 | CCCCc1nc(Cl)c(C(Nc2ncccn2)P(=O)(OCC)OCC)n1CC (stereo unspecified) | 128 (≈ 298 µM) | 512 (≈ 1190 µM) | 256 (≈ 596 µM) | 64 (≈ 149 µM) | 256 (≈ 596 µM) | 256 (≈ 596 µM) | 256 (≈ 596 µM) | 128 (≈ 298 µM) | 256 (≈ 596 µM) | 256 (≈ 596 µM) | 256 (≈ 596 µM) | > 16 | 16 | –
10 | CCOP(=O)(OCC)C(Nc1ncccn1)c1ccc(OC)cc1 (stereo unspecified) | 64 (≈ 182 µM) | 256 (≈ 729 µM) | 256 (≈ 729 µM) | 64 (≈ 182 µM) | 128 (≈ 364 µM) | 256 (≈ 729 µM) | 4 (≈ 11.4 µM) | 256 (≈ 729 µM) | 128 (≈ 364 µM) | 256 (≈ 729 µM) | 256 (≈ 729 µM) | > 16 | 16 | –
